From ChEMBL document CHEMBL5512625, “Design, synthesis, and biological evaluation of first-in-class indomethacin-based PROTACs degrading SARS-CoV-2 main protease and with broad-spectrum antiviral activity” (Eur J Med Chem, 2024)
The source made the active and inactive calls. The rule behind the calls is not given here.

Columns and labels:
Type in all cases: cell-based
[1] = biological target: T1, von Hippel-Lindau disease tumor suppressor-SARS-Cov-2 polyprotein (Severe acute respiratory syndrome coronavirus 2) (UniProt P40337+P0DTD1); assay: PROTAC activity at human VHL/FLAG-nsp4-tagged SARS CoV-2 MPro overexpressed in HEK293T cells assessed as protein degradation at 25 uM pretreated for 2 hrs followed by viral protein transfection measured after 24 hrs in presence of VH298 by Western blot analysis; conditions: time 26.0 hrs
T1 sequence (P40337 whole entry, looked up, other chains not shown): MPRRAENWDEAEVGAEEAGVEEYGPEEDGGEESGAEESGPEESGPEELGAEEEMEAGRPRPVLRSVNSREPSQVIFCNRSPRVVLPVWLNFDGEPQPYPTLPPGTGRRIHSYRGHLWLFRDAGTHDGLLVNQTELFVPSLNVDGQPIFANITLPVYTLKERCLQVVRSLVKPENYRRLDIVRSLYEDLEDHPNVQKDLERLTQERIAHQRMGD
Method in brief: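 293T cells pretreated with compound at 25 µM, with or without 50 µM VHL inhibitor VH298. Cells then transfected to express FLAG-nsp4-Mpro and collected 24 h post-transfection. Mpro detected by Western blot, β-actin as loading control.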

[2] = biological target: Replicase polyprotein 1ab (Severe acute respiratory syndrome coronavirus 2) (UniProt P0DTD1); assay: Effect on catalytic activity of FLAG-nsp4-tagged SARS CoV-2 MPro overexpressed in HEK293T cells pretreated for 2 hrs followed by viral protein transfection measured after 24 hrs by Western blot analysis; conditions: time 26.0 hrs
Method in brief: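 293T cells pretreated 2 h, then transfected with FLAG-nsp4-Mpro plasmid and kept 24 h with compound. Western blot with anti-Mpro antibody reads cleavage: release of ~34 kDa mature Mpro versus the uncleaved upper band.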

[3] = biological target: von Hippel-Lindau disease tumor suppressor-SARS-Cov-2 polyprotein (Severe acute respiratory syndrome coronavirus 2, UniProt P40337+P0DTD1); assay: (§1) PROTAC activity at human VHL/FLAG-nsp4-tagged SARS CoV-2 MPro overexpressed in HEK293T cells assessed as protein degradation pretreated for 2 hrs followed by viral protein transfection measured after 24 hrs by Western blot analysis
Chain of von Hippel-Lindau disease tumor suppressor-SARS-Cov-2 polyprotein (P40337 whole entry, other chains not shown): as the sequence (P40337 whole entry, looked up, other chains not shown) above
Method in brief: (§2)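 293T cells pretreated 2 h with compound (1–25 µM) or 0.1% DMSO, then transfected with FLAG-nsp4-Mpro plasmid and kept 24 h with compound. Western blot for Mpro with β-actin loading control. Densitometry from 2–3 independent experiments; DC50 by nonlinear regression, plus % degradation at the top concentration.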

[4] = biological target: T1, von Hippel-Lindau disease tumor suppressor-SARS-Cov-2 polyprotein (Severe acute respiratory syndrome coronavirus 2); assay: PROTAC activity at human VHL/FLAG-nsp4-tagged SARS CoV-2 MPro overexpressed in HEK293T cells assessed as protein degradation at 25 uM pretreated for 2 hrs followed by viral protein transfection measured after 24 hrs by Western blot analysis relative to control; conditions: time 26.0 hrs; method in brief: as §2
[5] = biological target: Replicase polyprotein 1ab (Severe acute respiratory syndrome coronavirus 2) (UniProt P0DTD1); assay: Effect on catalytic activity of FLAG-nsp4-tagged SARS CoV-2 MPro overexpressed in HEK293T cells by FRET assay
[6] = biological target: T1, von Hippel-Lindau disease tumor suppressor-SARS-Cov-2 polyprotein (Severe acute respiratory syndrome coronavirus 2); assay: PROTAC activity at human VHL/FLAG-nsp4-tagged SARS CoV-2 MPro overexpressed in HEK293T cells assessed as protein degradation at 25 uM pretreated for 2 hrs followed by viral protein transfection measured after 24 hrs by Western blot analysis; conditions: time 26.0 hrs; method in brief: as §2
[7] = biological target: T1, von Hippel-Lindau disease tumor suppressor-SARS-Cov-2 polyprotein (Severe acute respiratory syndrome coronavirus 2); assay: as §1; conditions: time 26.0 hrs; method in brief: as §2

Row | Structure (SMILES) | Activity [1] | Activity [2] | DC50 [3] [µM] | Activity [4] [%] | Activity [5] | Activity [6] | Activity [7]
1 | COc1ccc2c(c1)c(CC(=O)N1CCN(CC(=O)N[C@H](C(=O)N3C[C@H](O)C[C@H]3C(=O)N[C@@H](C)c3ccc(-c4scnc4C)cc3)C(C)(C)C)CC1)c(C)n2C(=O)c1ccc(Cl)cc1 | inactive | inactive | 7.3 | 72 | inactive |  | 
2 | COc1ccc2c(c1)c(CC(=O)NCCN1CCN(C(=O)CCC(=O)N[C@H](C(=O)N3C[C@@H](O)C[C@H]3C(=O)N[C@@H](C)c3ccc(-c4scnc4C)cc3)C(C)(C)C)CC1)c(C)n2C(=O)c1ccc(Cl)cc1 |  |  |  |  |  | inactive | 
3 | COc1ccc2c(c1)c(CC(=O)NCCN1CCN(C(=O)CCC(=O)N[C@H](C(=O)N3C[C@H](O)C[C@H]3C(=O)N[C@@H](C)c3ccc(-c4scnc4C)cc3)C(C)(C)C)CC1)c(C)n2C(=O)c1ccc(Cl)cc1 | inactive | inactive | 18.1 | 67 | inactive |  | 
4 | COc1ccc2c(c1)c(CC(=O)NCCCCCCC(=O)N[C@H](C(=O)N1C[C@H](O)C[C@H]1C(=O)N[C@@H](C)c1ccc(-c3scnc3C)cc1)C(C)(C)C)c(C)n2C(=O)c1ccc(Cl)cc1 |  | inactive |  |  | inactive |  | Dose-Dependent Effect
